High-throughput results deposited in PubChem by several laboratories.
In the library only some 2.9% were active in any assay of this set; here they are far more common.
ADAM17 inh: inhibits human ADAM17 | P78536 | recombinant ADAM17, EDANS/DABCYL FRET peptide cleavage | inhibition, % at 6.95 µM | 370,000 tested, 0.83% active;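 active = inhibition above the mean of compounds lying between control limits plus 3 SD, set per campaign, cut at about 8.5% in these data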;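 note: 0% = DMSO-only wells as the low control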
CaV13 ICDI inh: Disruptors of the CACNA1D IQ motif to Ca2+-dependent inactivation inhibitor domain association, primary screening, Förster resonance energy transfer in intact living …. HEK cells, CFP/YFP FRET ICDI-IQ, plate reader, 10 min; percent FRET-ratio fall versus neutral wells. inhibition, % at 12.3 µM. 340,000 tested, 0.098% active. AID 743397;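 active = mean replicate inhibition of at least 30% and at least 1% of replicates passing that level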;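 note: 0% = median of the neutral control wells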
Arr AP2 block: inhibitors of human beta-arrestin and AP2 interaction | inhibition, % at 10 µM | AID 504490 | 340,000 tested, 0.31% active | FITC-arrestin peptide / GST-AP2 beads, flow cytometry; AP2 beta2 appendage carries R879A mutation;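 active = inhibition above a set limit, near 3 SD of compounds lacking own fluorescence, cut at about 54% in these data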;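 note: plate controls were DMSO wells for no effect and 5 µM unlabelled arrestin peptide for full effect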
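Assay system: GST-AP2 R879A bound to glutathione beads, E. coli-expressed; Medium: PBS with 0.05% Tween 20 and 0.1% BSA; Also added: fluorescein-tagged arrestin peptide at 50 nM final; Timing: 12 min plus 1 h, RT; Measured by: flow cytometry, FL1 (488/535 nm); Evaluation: percent drop in bead-associated FITC signal.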
ADAM10 inh: ADAM10 inhibition, QFRET primary screen | 370,000 tested, 0.62% active | O14672 | inhibition, % at 7 µM | AID 720582 | recombinant ADAM10, EDANS/DABCYL FRET peptide cleavage, 3 h;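 active = inhibition above a per-campaign cutoff equal to the mean of compounds falling between control-based bounds plus 3 SD, cut at about 20% in these data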;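 note: 0% = DMSO wells while the 100% control is not disclosed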
FAS-TE inh: blocks the thioesterase domain of human fatty acid synthase; P49327; AID 602261; inhibition, % at 15 µM; 360,000 tested, 0.67% active; recombinant FAS-TE, OMFH fluorogenic substrate, fluorescence endpoint;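 active = compounds whose normalised, plate-corrected inhibition of enzyme fluorescence in the single-dose primary screen is 50% or more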;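 note: 0% = DMSO with enzyme and 100% = substrate without enzyme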
CendR NRP1 mod: alters CendR peptide binding to human NRP-1; O14786; FAM-RPARPAR peptide binding to NRP-1, fluorescence polarization; inhibition, % at 25 µM; 360,000 tested, 0.85% active; AID 602438;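 active = inhibition or corrected inhibition above about 18%, plus a signal ratio from 0.5 to 1.5, limit read from the data, passing the limit was not always enough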
ADAM10 counter: ADAM10 inhibition, counter-screen for ADAM17 exosite hits; recombinant ADAM10, EDANS/DABCYL FRET peptide cleavage, 3 h; 2,900 tested, 47% active; shares compounds with ADAM17 inh; inhibition, % at 6.95 µM;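 active = mean inhibition over the triplicate runs exceeds the activity threshold set in the earlier primary screen, cut at about 20% in these data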;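 note: 0% = DMSO wells and 100% = marimastat wells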
ADAM17 confirm: human ADAM17 inhibition, confirmation; inhibition, % at 6.95 µM; shares compounds with ADAM17 inh; recombinant ADAM17, EDANS/DABCYL QFRET peptide cleavage; 2,900 tested, 65% active;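 active = mean inhibition across replicates above the hit cutoff set in the primary screen, cut at about 8.5% in these data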;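 note: 0% = DMSO wells and 100% = marimastat wells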
Active calls of the source: *.

Screening CC(=O)c1cccc(NC(=O)C2=CC(c3cccs3)=NS(=O)(=O)N2C)c1 returned ADAM17 inh 0, CaV13 ICDI inh -13, Arr AP2 block -13, ADAM10 inh -2, FAS-TE inh 4 and CendR NRP1 mod 2.
O=C(NCc1ccccc1)c1onc(CSc2ccccc2)c1C(=O)NCc1ccccc1 was read as ADAM17 inh 5, CaV13 ICDI inh -13, Arr AP2 block 2, ADAM10 inh 12, FAS-TE inh 23 and CendR NRP1 mod 1.
COC(=O)[C@H]1C[C@@]2(n3ccc4ccccc43)c3ccccc3N[C@H]2N1 was read as ADAM17 inh -6 and ADAM10 inh -8.
Screening COc1ccc(/C=N/NC(=O)C(=O)/C=C2\NC3(CCCC3)Cc3ccccc32)cc1 returned ADAM17 inh 11*, CaV13 ICDI inh -20, Arr AP2 block 20, ADAM10 inh 10, FAS-TE inh 11, CendR NRP1 mod -8, ADAM10 counter 9 and ADAM17 confirm 8.
`O=C(N[C@H](C(=O)N1CCC[C@H]1C(=O)NC1CCCC1)C1CCCCC1)c1cccs1` gave ADAM17 inh 0, CaV13 ICDI inh -11 and ADAM10 inh -4.
Screening CN(c1cccc(NC(=O)CN(c2cccc(Cl)c2)S(=O)(=O)c2ccc(Cl)cc2)c1)S(C)(=O)=O returned ADAM17 inh 11*, CaV13 ICDI inh -18, Arr AP2 block 10, ADAM10 inh 18, FAS-TE inh 16, CendR NRP1 mod 4, ADAM10 counter 31* and ADAM17 confirm 16*.
O=C(/C=C/c1ccccc1Cl)Nc1cccc(O)c1 was read as ADAM17 inh 9.2*, CaV13 ICDI inh -5, Arr AP2 block 11, ADAM10 inh 6, FAS-TE inh 6, CendR NRP1 mod 2, ADAM10 counter 2 and ADAM17 confirm 4.
For CC(C)CCN(C)C1CCN(C(=O)Nc2ccccc2)CC1 the results were ADAM17 inh -1 and ADAM10 inh -8.
`Cc1noc(C)c1C(=O)OCC(=O)Nc1ccccc1SCC#N` gave ADAM17 inh -6, CaV13 ICDI inh -4, Arr AP2 block 3, ADAM10 inh -9, FAS-TE inh -10 and CendR NRP1 mod -10.
O=C(Nc1ccc(F)cc1)OCCN1C(=O)CCC12CCC(c1ccccc1)CC2 (centres undefined) was read as ADAM17 inh -4 and ADAM10 inh -4.
`Cn1nc(C(F)(F)F)c(C(=O)Nc2ccc(F)cc2F)c1Sc1cccc(C(F)(F)F)c1` gave ADAM17 inh 9.8*, CaV13 ICDI inh -5, Arr AP2 block 0, ADAM10 inh 15, FAS-TE inh 29, CendR NRP1 mod 4, ADAM10 counter 10 and ADAM17 confirm 8.
CSc1ccc(CN2C(=O)C(C)Oc3c(C(C)=O)cccc32)cc1 (centres undefined) was read as ADAM17 inh -3, CaV13 ICDI inh -5, ADAM10 inh -8, FAS-TE inh 42 and CendR NRP1 mod 5.
`Cc1noc(C)c1NC(=O)Nc1cccc2c1O[C@@H](CN(C)C)[C@@H](C)CN([C@H](C)CO)C2=O` gave ADAM17 inh -1, CaV13 ICDI inh -2, Arr AP2 block 7, ADAM10 inh -6, FAS-TE inh -6 and CendR NRP1 mod 10.
